Active and inactive are the calls of the source.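 Rule for the calls, unless noted: active = inhibition above 20% together with a positive visual image hit; inconclusive = visual image hit but inhibition not above 20%; inactive = no visual image hit.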

The record followed here is PubChem BioAssay.

The nature of test [1]: inhibitors of TNFa-induced NFkB p65 translocation, primary screen, imaging, HUVEC, MLSMR starter and 10KST1 sets (AID 438).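 For inhibition: signal is the nuclear over cytoplasmic p65 intensity ratio per well.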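 Note: compound added about 3h40 before a 20 min TNFalpha stimulation.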 Conditions: HUVEC TNFa-induced p65 nuclear translocation; cell count: measured here: nuclei count (cytotoxicity indicator), at 2.08 µM unless noted; inhibition: at 2 µM, stronger effect = higher value unless noted.
The nature of test [2]: inhibitors of E-selectin induction by TNFa, primary screen, imaging, HUVEC, immunofluorescence, MLSMR starter and 10KST1 sets (AID 487;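 active = visually confirmed hit in the image check and inhibition above 20%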;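 for inhibition: signal is fraction of cell area covered by stained E-selectin grains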;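 for nuclei count: 100% = median nuclei count of all wells on the same plate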). Conditions: HUVEC TNFalpha-induced E-selectin immunofluorescence imaging, at 2 µM; inhibition: stronger effect = higher value; nuclei count: measured here: cell number, toxicity.
The nature of test [3]: DUSP6 inhibitors restoring Erk phosphorylation by chemical complementation, primary imaging in DUSP6-transfected HeLa (AID 609;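 active = compounds giving at least 50% inhibition in the cell-based MKP-3 phosphatase rescue imaging test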;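 for inhibition: phospho-Erk level distribution per well compared with pooled transfected vehicle control wells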). Conditions: HeLa MKP-3 transfected, phospho-Erk imaging KS statistic, at 10 µM.
In test [4] the target is Dual specificity protein phosphatase 6 (Homo sapiens) (UniProt Q16828). Described as above. The settings on record: HeLa MKP-3 transfected, phospho-Erk imaging KS statistic, at 10 µM, stronger effect = higher value.
Test [5] addresses Voltage-gated potassium channel subunit beta-2 (Rattus norvegicus) (UniProt P62483). Put plainly: KvBeta enzyme negative modulators, primary screen, biochemical, NADPH fluorescence (AID 622;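 active = fluorescence slope higher than the sample average by over 3 SD, cut at about -0.22 in these data, passing the limit was not always enough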;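 note: slope of raw intensity against log time taken from 70 to 1610 s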). Conditions: recombinant KvBeta, 4-cyanobenzaldehyde reduction, at 10 µM, stronger effect = higher value.
For test [6] the target is unchanged. Description: KvBeta positive modulators, primary screen, biochemical, NADPH fluorescence (AID 623;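 active = NADPH fluorescence slope more negative than the mean of all samples by about 3 SD, 99.7% confidence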;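 note: fluorescence intensity change per second fitted from 20 to 320 s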). Conditions: Recombinant KvBeta, NADPH fluorescence decrease slope, 10 min; at 10 µM; stronger effect = lower value.
For test [7], the target named is Alpha-2C adrenergic receptor (Homo sapiens) (UniProt P18825). Put plainly: modulators of alpha2C/GIRK thallium flux, primary screen, cell-based, HEK293 alpha2C/GIRK1/2 (AID 624;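 active = fluorescence slope after compound addition differing from the mean of all screened samples at 99.7% confidence, in either direction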;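 note: slope of fluorescence ratio to pre-addition baseline per second over 15 to 24 s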). Conditions: thallium flux BTC fluorescence, at 10 µM, actives lie on both sides.
Test [8] in a line: inhibitors of larval lipid processing in zebrafish, primary screen, whole organism, PED6 fluorescence, gall bladder and intestine (AID 686;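 active = a full or partial loss of lipid-probe fluorescence in the fish gall bladder, intestine or both, judged by eye; inactive = no fluorescence loss, or compound toxic to the fish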;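 note: signal comes from phospholipase A2 cleavage of quenched PED6 carried via bile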). Conditions: Zebrafish larvae PED6 lipid processing, fluorescence scoring. Summed up: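 Doses: 20 µM single dose. Test system: live zebrafish larvae aged 5-7 days, whole organism. Quantity: five larvae per well. Measured by: By-eye fluorescence microscopy. Reagent: ingested quenched lipid PED6 at 100 nM. Read-out: visual per-well fluorescence inhibition score. Times: overnight exposure of larvae to compound plus PED6.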

Test [9] can be described thus: inhibitors of Chlamydomonas gravitaxis, primary screen, whole organism, Chlamydomonas reinhardtii, WT vs cilia-less mutant, absorbance, 96-well (AID 463189;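 active = inhibition at or above 50% relative to wild type and mutant plate controls; inactive = inhibition below 50%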;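 note: 0% = wild type cc124 cells in DMSO and 100% = ciliumless bld1 mutant cells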). Conditions: OD600 absorbance, 2 days, at 10 µM, stronger effect = higher value.
Setting [10] is: measured here: cell density z-score.
The mark [11] stands for this setting: measured here: nuclear c-Myc green intensity z-score.
Setting [12] is: measured here: nuclear pErk red intensity z-score, stronger effect = higher value.

Voltage-gated potassium channel subunit beta-2 (Rattus norvegicus), sequence (P62483 whole entry, looked up): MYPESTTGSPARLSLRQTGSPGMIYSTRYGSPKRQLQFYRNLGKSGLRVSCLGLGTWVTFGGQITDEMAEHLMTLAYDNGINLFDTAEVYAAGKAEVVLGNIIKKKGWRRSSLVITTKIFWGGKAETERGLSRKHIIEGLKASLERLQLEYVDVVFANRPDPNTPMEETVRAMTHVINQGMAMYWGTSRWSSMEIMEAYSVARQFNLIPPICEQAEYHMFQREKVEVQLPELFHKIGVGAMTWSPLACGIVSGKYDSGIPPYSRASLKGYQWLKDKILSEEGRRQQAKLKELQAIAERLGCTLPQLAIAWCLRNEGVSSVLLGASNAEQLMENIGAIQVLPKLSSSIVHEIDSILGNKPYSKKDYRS
Dual specificity protein phosphatase 6 (Homo sapiens), sequence (Q16828 whole entry, looked up): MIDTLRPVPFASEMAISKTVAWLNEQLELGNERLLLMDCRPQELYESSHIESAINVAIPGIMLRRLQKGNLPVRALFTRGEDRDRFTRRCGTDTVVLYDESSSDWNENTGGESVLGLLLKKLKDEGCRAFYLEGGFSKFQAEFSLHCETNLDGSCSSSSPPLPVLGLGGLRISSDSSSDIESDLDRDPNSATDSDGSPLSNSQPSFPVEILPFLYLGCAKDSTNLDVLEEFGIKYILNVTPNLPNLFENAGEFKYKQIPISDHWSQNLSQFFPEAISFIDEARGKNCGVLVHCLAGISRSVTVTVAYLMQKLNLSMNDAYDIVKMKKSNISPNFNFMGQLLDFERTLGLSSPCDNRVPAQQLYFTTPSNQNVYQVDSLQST
Alpha-2C adrenergic receptor (Homo sapiens), sequence (P18825 whole entry, looked up): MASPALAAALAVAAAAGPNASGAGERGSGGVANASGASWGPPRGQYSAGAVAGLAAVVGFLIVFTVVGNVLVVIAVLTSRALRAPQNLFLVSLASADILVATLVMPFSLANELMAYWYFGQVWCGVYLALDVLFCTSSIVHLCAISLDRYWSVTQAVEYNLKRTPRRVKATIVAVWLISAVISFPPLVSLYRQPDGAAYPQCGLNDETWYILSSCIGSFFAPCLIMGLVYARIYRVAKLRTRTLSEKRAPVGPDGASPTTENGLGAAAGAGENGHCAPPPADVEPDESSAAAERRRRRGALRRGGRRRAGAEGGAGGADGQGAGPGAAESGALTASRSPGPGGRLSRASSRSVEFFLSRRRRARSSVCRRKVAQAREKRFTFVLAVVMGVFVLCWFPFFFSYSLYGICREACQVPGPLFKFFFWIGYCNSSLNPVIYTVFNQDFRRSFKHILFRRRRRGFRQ

For orientation: inhibition means the relative decrease from the control value, in per cent. For `O=c1c(C=NCCN2CCNCC2)c(O)n(C2CCCCC2)c(=O)n1C1CCCCC1`, the cell count in [1] amounted to 583. Moreover, the inhibition in [1] was -5.8% (inactive); in test [2] it was -162% (inactive); in test [4] it was 3.97% (inactive); in [9], 2.5% (inactive). In test [2], the nuclei count is 138%. Besides, the z-score amounted to 0.0473 in test [3] (setting [10]), 0.939 in [3] (setting [11]) and 0.718 in test [3] (setting [12]). The fluorescence slope in test [5] was -0.516 (inactive). Also, the NADPH fluorescence slope in test [6] was -3.1e-05 (inactive). The slope in test [7] was 0.00535 (inactive). In [8], the compound was called inactive.

In test [1], `CCC(=NCCN1CCCCC1)c1c(O)n(C)c(=O)n(C)c1=O` yielded a cell count of 605. The inhibition in test [1] was 0.7% (inactive); in [2], -61.5% (inactive); in [4] it was 7.83% (inactive); in [9], 18% (inactive). The nuclei count in test [2] was determined as 154%. Besides, the z-score in [3] (setting [10]) was 0.767; in test [3] (setting [11]) it was -1.21; in test [3] (setting [12]) it was 0.171. In addition, in [5], the fluorescence slope is -0.517 (inactive). Also, the NADPH fluorescence slope in test [6] was -3.9e-05 (inactive). Also, the slope in [7] is 0.00466 (inactive). The compound was classed as inactive in test [8].

Turning to `CN1CCc2nc(SCC(=O)OC(C)(C)C)c(C#N)cc2C1`, the cell count in test [1] is 606. Also, the inhibition in [1] was -21.6% (inactive); in [2] it was -56.3% (inactive); in test [4] it was 16% (inactive); in test [9], 102% (active). The compound also returned a nuclei count in [2] of 178%. The figures for the z-score in [3] (setting [10]), in test [3] (setting [11]) and in test [3] (setting [12]) were -1.57, -0.211 and 0.501, respectively. In addition, the fluorescence slope in test [5] is -0.316 (inactive). In [6], the NADPH fluorescence slope is -4.7e-05 (inactive). Also, the slope in test [7] is 0.00437 (inactive). Also, in test [8], the outcome was inactive.

`CC(=NCCO)c1c(O)n(C)c(=O)n(C)c1=O`: the cell count in test [1] was 608. The inhibition in test [1] is -15.1% (inactive); in [2] it was -3.1% (inactive); in test [4], 31% (inactive); in [9] it was -8.68% (inactive). Besides, the nuclei count in [2] is 90.8%. Also, the z-score in test [3] (setting [10]) was 2.05; in test [3] (setting [11]), -1.46; in test [3] (setting [12]), -1.21. The fluorescence slope in [5] was -0.432 (inactive). Further, the NADPH fluorescence slope in test [6] is -4.7e-06 (inactive). In [7], the slope is 0.00689 (inactive). The compound was called inactive in [8].

The compound `C/C(Cl)=C/CC1(CN2CCCC2=O)C(=O)NC(=O)NC1=O` registered a cell count in [1] of 584. Further, the inhibition in [1] is -2.5% (inactive); in test [2] it was -26.8% (inactive); in test [4] it was -3.98% (inactive); in [9], -13.6% (inactive). This compound also came in with a nuclei count in test [2] of 102%. The z-score in test [3] (setting [10]) was -1.18; in [3] (setting [11]), 1.93; in [3] (setting [12]), 0.656. For the same compound, in test [5], the fluorescence slope was -0.484 (inactive). Also, the NADPH fluorescence slope in test [6] was -0.000274 (inactive). Also, in test [7], the slope was 0.00947 (inactive). For the same compound, the compound was called inactive in test [8].

`CCOCCN1CCC(OC(C)=O)C(C)C1` (stereo unspecified): the cell count in test [1] came to 461. In addition, the inhibition in [1] is -0.9% (inactive); in test [2] it was -83.1% (inactive); in [4] it was -6.86% (inactive); in test [9], -15.8% (inactive). For the same compound, the nuclei count in test [2] was 115%. For the same compound, the results for the z-score in [3] (setting [10]), in test [3] (setting [11]) and in test [3] (setting [12]) were -0.179, -1.35 and -0.74, respectively. For the same compound, in test [5], the fluorescence slope is -0.51 (inactive). For the same compound, in test [6], the NADPH fluorescence slope was -0.000103 (inactive). Further, the slope in test [7] was 0.00675 (inactive). For the same compound, in test [8], the compound was classed as inactive.

`CCCCn1c(O)c(C=NCCN2CCCCC2)c(=O)[nH]c1=O` returned a cell count in test [1] of 430. The inhibition in test [1] was 0.6% (inactive); in test [2], 17.7% (inactive); in test [4], -4.7% (inactive); in [9] it was 3.56% (inactive). In addition, the nuclei count in test [2] worked out at 87.8%. Besides, the z-score is 0.907 in test [3] (setting [10]), -2.11 in [3] (setting [11]) and -0.0585 in test [3] (setting [12]). Moreover, the fluorescence slope in test [5] is -0.489 (inactive). The NADPH fluorescence slope in test [6] was 9.8e-06 (inactive). The slope in test [7] was 0.00621 (inactive). Also, the result in test [8] was inactive.

Compound `CNCCc1nc(N)n[nH]1` yielded a cell count in test [1] of 570. Besides, the inhibition was -4.9% (inactive) in [1], -160% (inactive) in [2], 27.8% (inactive) in [4] and 24% (inactive) in test [9]. For the same compound, the nuclei count in test [2] came to 139%. Moreover, the z-score in test [3] (setting [10]) is 1.42; in test [3] (setting [11]) it was -0.447; in test [3] (setting [12]), -0.807. Moreover, the fluorescence slope in [5] is -0.507 (inactive). In [6], the NADPH fluorescence slope was -4.4e-05 (inactive). In test [7], the slope is 0.00445 (inactive). Further, in test [8], the compound was called inactive.

In turn, `CCN(CC)CCCC(C)N=C(c1ccccc1)c1c(O)n(C)c(=O)n(C)c1=O` (stereo unspecified) gave a cell count in [1] of 617. For the same compound, the inhibition in [1] is -1.4% (inactive); in test [2] it was -14.1% (inactive); in test [4], -1.12% (inactive); in test [9], 8.34% (inactive). The nuclei count in [2] was 134%. For the same compound, the z-score was 0.00172 in test [3] (setting [10]), -0.468 in test [3] (setting [11]) and 1.57 in test [3] (setting [12]). In addition, the fluorescence slope in test [5] is -0.507 (inactive). In addition, in [6], the NADPH fluorescence slope is -7.1e-05 (inactive). For the same compound, in test [7], the slope was 0.00446 (inactive). The call in [8] was inactive.

`CCN(CC)c1ccc(N=Cc2c(O)n(-c3ccccc3C)c(=O)[nH]c2=O)cc1` showed a cell count in test [1] of 337. Also, the inhibition in [1] is 3.8% (inactive); in [2], -48.3% (inactive); in test [4], 7.01% (inactive); in test [9] it was 24.7% (inactive). For the same compound, in test [2], the nuclei count was 172%. In addition, the z-score in [3] (setting [10]) was -0.126; in [3] (setting [11]), 0.959; in test [3] (setting [12]), 0.0511. The fluorescence slope in test [5] is -0.394 (inactive). The NADPH fluorescence slope in test [6] was -0.000163 (inactive). The slope in [7] is 0.00909 (inactive). Also, the outcome in [8] was inactive.

For `COc1cccc(CN2CCN(C(=O)COc3ccc4ccccc4c3)CC2)c1`, the cell count in test [1] amounted to 430. Moreover, the inhibition in [1] is -6% (inactive); in test [2], -195% (inactive); in test [4] it was 11% (inactive); in test [9] it was 16.5% (inactive). Moreover, the nuclei count in [2] amounted to 210%. The z-score was -0.132 in test [3] (setting [10]), -0.0858 in test [3] (setting [11]) and -0.507 in [3] (setting [12]). Besides, the fluorescence slope in [5] was -0.354 (inactive). Moreover, the NADPH fluorescence slope in test [6] is -4.1e-06 (inactive). In [7], the slope was 0.00527 (inactive). For the same compound, the result in test [8] was inactive.

`CC(C)Cc1[nH]c(=O)c(C#N)c2c1CCC2` had a cell count in test [1] of 490. Further, the inhibition is 8.7% (inactive) in test [1], -51.3% (inactive) in test [2], -1.75% (inactive) in test [4] and 20.8% (inactive) in test [9]. This compound also registered a nuclei count in test [2] of 119%. The figures for the z-score in test [3] (setting [10]), in test [3] (setting [11]) and in test [3] (setting [12]) were 0.582, 0.998 and -0.369, respectively. Besides, in test [5], the fluorescence slope was -0.439 (inactive). Besides, the NADPH fluorescence slope in test [6] was -4.3e-06 (inactive). In addition, in test [7], the slope is 0.00495 (inactive). Moreover, in test [8], the compound was classed as inactive.
